Fewer inactive variants are shown than the library holds.

The labels stand for the following.
B1: tRNA (parent)
chain: GUUCCGUUGGCGUAAUGGUAACGCGUCUCCCUCCUAAGGAGAAGACUGCGGGUUCGAGUCCCGUACGGAACG

This data set covers variants of B1. Description: yeast fitness relative to wild type (ratio to wild type); higher = fitter; tRNA-Arg(CCU), competitive growth, 37 C, YPD. An outline of the steps: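 Variants of the tRNA-Arg(CCU) gene were chemically synthesised with a 3% per-site mutation rate across 69 sites and placed at the native genomic locus in Saccharomyces cerevisiae. Six parallel replicates of the pooled strains were competed in YPD at 37°C for 24 hours, and gene amplicons from the start and end populations were read by 100-nucleotide paired-end sequencing. Darwinian fitness relative to wild type was derived from changes in genotype frequencies. Genotypes required ≥ 100 starting reads, and estimates < 0.5 were set to 0.5.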
In the case of GUUCCGUUGGCGUAAUGGUUACGCGUCUCCCUCCUAAGGAGAAGAUUGCGGGUUCGAGUACCGUACGGAACG [A20U C46U C60A], the yeast fitness turned out to be 0.566. In the case of GUUCCGUUGGCGUAAUGGUUACGCGUCUCCCUCCUAAGGAGAAGACUGGGGGUUCGAGUCCCGUACGGUACG [A20U C49G A69U] it was 0.677; in that of GUUCCGUUGGCGUAAUGGUUACGCGUCUCCCUACUAAGGAGAAGACUGCGGGUUUGAGUCACGUACGGAACG [A20U C33A C55U C61A], not above 0.5. Take GUUCCGUUGGCGUAAUGGUUACGCGUCUGCCUCCUAAGGAGAAGACUGGGGGUCCGAGUCCCCUACGGAACG [A20U C29G C49G U54C G63C]: the yeast fitness worked out at 0.535.

Regarding GUUCCGUUGGCGUAAUGGUUACGCGUCUCCCUCAUAAGGAGAAGACUGCGGGUUCGAAUCCCGUACGGAACG [A20U C34A G58A], the yeast fitness was not above 0.5. The same measure for GUUCCGUUGGCGUAAUGGUUACGCGUCUCCCUUCUAAGGAGAAGACUGCGGGUUCGAGUCUCGUACGGAUCG [A20U C33U C61U A70U]: not above 0.5. The same measure for GUUCCGUUGGCGUAAUGGUUACGCGUCUGCCUCCUAAGGAGAAGACUGCGGGUUCGAGUCUCGUACGGAACG [A20U C29G C61U]: not above 0.5; for GUUCCGUUGGCGUAAUGGUUACGCGUCUCCCUCCUAAGGAGAAGACUGCGGGUUCGAGUCAUGUUCGGCACG [A20U C61A C62U A65U A69C]: not above 0.5; for GUUCCGUUGGCGUAAUGGUUACGCGUCUCCCUUCUAACGUGAACACUGCGCGUUCGAGUUCCGUACGGAACG [A20U C33U G38C A40U G44C G51C C60U]: 0.558. The same measure for GUUCCGUUGGCGUAAUGGUUACGCGUCUGCCUCCUAAGGAGAAGACUGGGGGUUCGAGUCCCGUACGGAACG [A20U C29G C49G]: 0.5; for GUUCCGUUGGCGUAAUGGUUACGCGUCUCCCUCGUAAGGAGGUGACUGCGGGUUCGAGUCCCGUGCGGAACG [A20U C34G A42G A43U A65G]: 0.573; for GUUCCGUUGGCGUAAUGGUUACGCGUCUCCCUCCUAAGGAGAAGACUGAGGAUUCGAGUCUCGUACGGAACG [A20U C49A G52A C61U]: not above 0.5. Regarding GUUCCGUUGGCGUAAUGGUUACGCGUCUCCUUCCUAAAGAGAAGACUGCGGGUUCGAGUCCCGUACGGCACG [A20U C31U G38A A69C], the yeast fitness was not above 0.5. In the case of GUUCCGUUGGCGUAAUGGUUACGCGUCUCCCUCGUAAGGAGAAGACUCCGGGUUCGAGUCCCGUACACAACG [A20U C34G G48C G67A G68C] it was not above 0.5; in that of GUUCCGUUGGCGUAAUGGUUACGCGUCUCCAUCCUACGGAGAAGGCUGCGGGUUCGAGUCCCGUACGAAACG [A20U C31A A37C A45G G68A], not above 0.5; in that of GUUCCGUUGGCGUAAUGGUUACGCGUCUUUCUCCUAAGGAGAAGACUGCGGGUUCGAGACCCGUACGGAACG [A20U C29U C30U U59A], 0.636. GUUCCGUUGGCGUAAUGGUUACGCGUCUCCCUCCUAAGGAGAAGACUGUGGGUUCGAGUCCCGUACAGAACG [A20U C49U G67A]: the yeast fitness is 0.585. The same measure for GUUCCGUUGGCGUAAUGGUUACGCGUCUCCCUCCUAAGGAGAAGACUGCGGGUUUGAGUCCCGUACAGAACG [A20U C55U G67A]: not above 0.5. As for GUUCCGUUGGCGUAAUGGUUACGCGUCUCCCUCCUAAGGAGAAGACUGCGGGUUCGAGUCCAGUACGGAACG [A20U C62A], the yeast fitness came out at 0.73. Consider GUUCCGUUGGCGUAAUGGUUACGCGUCUCACUCCUAAGGAGAAGACUGCGGGUUCGACUCCCGUACGAAACG [A20U C30A G58C G68A], for which the yeast fitness was not above 0.5. With GUUCCGUUGGCGUAAUGGUUACGCGUCUGCCUCCUAACAAGACGACUGCGGGUUCGAGUGCCGUCCGGAACG [A20U C29G G38C G39A A43C C60G A65C], the yeast fitness was not above 0.5.

Consider GUUCCGUUGGCGUAAUGGUUACGCGUCUCCUUCCUAAGGAGAAGACUGCGCGUUCGAGUCCCGUACGGAACG [A20U C31U G51C], for which the yeast fitness is 0.562. For GUUCCGUUGGCGUAAUGGUUACGCGUCUCCCUCCUAAGGAGAAGACUGUGGGUUCGAGUCCCGUCCGGAACG [A20U C49U A65C], the yeast fitness came to 0.655. Consider GUUCCGUUGGCGUAAUGGUUACGCGUCUUCCUCCUAUGGAGAAGACUGCGGGUUCGAGUCCCGUACGGAACG [A20U C29U A37U], for which the yeast fitness was not above 0.5.

With GUUCCGUUGGCGUAAUGGUUACGCGUCUCCCUCGUAGGGAGAAGACUGCGGGUUCGAGUCCCGUACGGAACG [A20U C34G A37G], the yeast fitness is not above 0.5. The same measure for GUUCCGUUGGCGUAAUGGUUACGCGUCUCCCUCCUAAGGAGAAGACUGCGGGUUCGAGUGCCGUACAGAACG [A20U C60G G67A]: not above 0.5; for GUUCCGUUGGCGUAAUGGUUACGCGUCUCCCUCCUAAGGAGAAGACUGCGGGUUCGAGUCGCGUUCGGAACG [A20U C61G A65U]: not above 0.5; for GUUCCGUUGGCGUAAUGGUUACGCGUCUCCCUCCUAAGGAGAAGAUUGCGGGUUCGAGUCCCGUACGGCACG [A20U C46U A69C]: 0.744. Turning to GUUCCGUUGGCGUAAUGGUUACGCGUCUCCGGCCUAAGGAGAAGACUGCGGGUUCGAGUCCCGUACGGAACG [A20U C31G U32G], the yeast fitness is 0.531.

For the variant GUUCCGUUGGCGUAAUGGUUACGCGUCUGCCUCCUAAGGAGAAGACUGGGGGAUCGAGUCCCGUACGGAACG [A20U C29G C49G U53A], the yeast fitness was not above 0.5. The same measure for GUUCCGUUGGCGUAAUGGUUACGCGUCUUCCUCCUAAGGAGAAGACUGCGGGUUCGAGUCCCGUACGGAACG [A20U C29U]: 0.714; for GUUCCGUUGGCGUAAUGGUUACGCGUCUCACUCCUAAGGAGAAGACUGCGGGUUCGAGUCCCGUACUGAACG [A20U C30A G67U]: 0.527. With GUUCCGUUGGCGUAAUGGUUACGCGUCUUCCUCCUAAGGAGAAGACUGGGGGUUAGAGUCCCGUACGGAACG [A20U C29U C49G C55A], the yeast fitness was determined as 0.522. In the case of GUUCCGUUGGCGUAAUGGUUACGCGUCUCGCUUCUAAGGAGAAGACUGCGGGUUAGAGUCCCGUACGGAACG [A20U C30G C33U C55A] it was not above 0.5. Regarding GUUCCGUUGGCGUAAUGGUUACGCGUCUCCCUCUUAAGGAGAAGACUGCGCGUUCGAGUUCCGUACGGAACG [A20U C34U G51C C60U], the yeast fitness was not above 0.5. In the case of GUUCCGUUGGCGUAAUGGUUACGCGUCUCCCUCUUAAGGAGAAGACUGCGCGUUCGAGUCCCGUACGGAACG [A20U C34U G51C] it was not above 0.5. The same measure for GUUCCGUUGGCGUAAUGGUUACGCGUCUCCCUCGUCAGGAGAAGACUGCGGGUUUGAGUCCCGUUCGGAACG [A20U C34G A36C C55U A65U]: not above 0.5. In the case of GUUCCGUUGGCGUAAUGGUUACGCGUCUCCCUCCUAAGGAGAAGACUGGGGGUCCGAGUCCCGUACGGAACG [A20U C49G U54C] it was not above 0.5.

For the origin of these results see the RNAGym collection of RNA variant scans (doi:10.1126/science.aae0568).
